Assay results as given in ChEMBL document CHEMBL2021796, “Synthesis and biological evaluation of a series of thieno-expanded tricyclic purine 2'-deoxy nucleoside analogues” (Bioorg Med Chem, 2012).

Tested on: Vaccinia virus
Assay: Antiviral activity against Vaccinia virus infected in HEL cells assessed as inhibition of virus-induced cytopathogenicity
Type: functional, organism-based
Conditions: Orthopoxvirus vaccinia
Outline: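 Confluent HEL, Vero or HeLa monolayers were infected with 100 CCID50 of virus while exposed to fivefold serial dilutions of compound. Virus-induced cytopathicity was scored when it reached completion in untreated infected controls. The EC50 is the concentration that inhibits cytopathicity by 50%.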

Row | Compound | EC50 [µM]
1 | Nc1ncnc2c1sc1ncn([C@H]3C[C@H](O)[C@@H](CO)O3)c12 | > 20
2 | NC(=O)c1ncn([C@@H]2O[C@H](CO)[C@@H](O)[C@H]2O)n1 [RIBAVIRIN] | > 250
3 | Nc1nc2c(sc3ncn([C@H]4C[C@H](O)[C@@H](CO)O4)c32)c(=O)[nH]1 | > 100
